Results published in ChEMBL document CHEMBL3745601 (Medchemcomm, 2015).

What was measured:
[1] = molecular target: T1, Adenosine receptor A1 (Homo sapiens) (UniProt P30542); assay: Displacement of [3H]N6-R-phenylisopropyladenosine from human adenosine A1 receptor stably expressed in CHO cell membrane at 10 uM by radioligand binding assay; assay type: cell membranes
T1 sequence (whole entry): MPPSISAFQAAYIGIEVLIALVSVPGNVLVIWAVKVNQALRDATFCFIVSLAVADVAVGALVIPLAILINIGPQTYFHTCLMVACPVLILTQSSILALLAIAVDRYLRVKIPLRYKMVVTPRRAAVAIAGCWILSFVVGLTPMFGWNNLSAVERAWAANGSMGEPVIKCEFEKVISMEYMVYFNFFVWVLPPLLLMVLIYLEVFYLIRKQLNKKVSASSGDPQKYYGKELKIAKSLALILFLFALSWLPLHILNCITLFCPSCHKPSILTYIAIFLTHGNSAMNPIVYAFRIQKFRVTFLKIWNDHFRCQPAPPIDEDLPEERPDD

[2] = tested on: Mus musculus; assay: Induction of mechano-allodynia in mouse chronic constriction injury model of neuropathic pain assessed as paw withdrawal threshold on contralateral side at 3 umol/kg, po; assay type: organism-based; conditions: in vivo
[3] = molecular target: T2, Adenosine receptor A3 (Mus musculus, UniProt Q61618); assay: Displacement of [125I]N6-(4-amino-3-iodobenzyl)adenosine-5'-N-methyl-uronamide from mouse adenosine A3 receptor stably expressed in CHO cell membrane by radioligand binding assay; assay type: cell membranes
T2 sequence (Q61618 whole entry): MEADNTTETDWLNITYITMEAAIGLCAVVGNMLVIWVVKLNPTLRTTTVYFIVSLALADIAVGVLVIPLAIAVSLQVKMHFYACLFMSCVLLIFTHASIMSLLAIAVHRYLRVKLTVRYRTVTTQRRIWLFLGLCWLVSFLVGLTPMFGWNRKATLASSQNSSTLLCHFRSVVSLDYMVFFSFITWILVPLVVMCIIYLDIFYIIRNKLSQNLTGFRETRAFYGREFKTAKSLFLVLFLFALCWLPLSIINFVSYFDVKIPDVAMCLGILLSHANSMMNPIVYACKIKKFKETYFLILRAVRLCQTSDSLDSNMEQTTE

[4] = molecular target: T3, Adenosine receptor A3 (Homo sapiens, UniProt P0DMS8); assay: Displacement of [125I]N6-(4-amino-3-iodobenzyl)adenosine-5'-N-methyl-uronamide from human adenosine A3 receptor stably expressed in CHO cell membrane by radioligand binding assay; assay type: cell membranes
T3 sequence (P0DMS8 whole entry): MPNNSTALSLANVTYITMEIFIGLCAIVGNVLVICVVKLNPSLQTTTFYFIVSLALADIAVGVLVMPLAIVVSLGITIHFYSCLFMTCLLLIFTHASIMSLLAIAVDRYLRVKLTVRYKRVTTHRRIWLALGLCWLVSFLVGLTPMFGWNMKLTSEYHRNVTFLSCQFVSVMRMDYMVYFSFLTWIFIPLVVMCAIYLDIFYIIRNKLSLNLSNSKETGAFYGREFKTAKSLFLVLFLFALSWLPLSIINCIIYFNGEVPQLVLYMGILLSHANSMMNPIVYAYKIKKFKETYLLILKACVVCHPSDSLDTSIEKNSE

[5] = tested on: Mus musculus; assay: Antineuropathic pain activity in mouse chronic constriction injury model of neuropathic pain assessed as reversal of reduction in paw withdrawal threshold of ipsilateral hind paw at 3 umol/kg, po dosed on day 7 after sciatic nerve ligation and measured at 3 hrs; assay type: functional; design: scale not given: the % may be the effect or the level left
Outline: (§1)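 Paw withdrawal threshold (g) measured at 1 h or 3 h after treatment, at day 7 (D7/BL) and at D0. % effect = [PWT at post-treatment time − PWT at D7/BL] / [PWT at D0 − PWT at D7/BL] × 100. Significance set at P<0.05. Procedures otherwise follow earlier work under IASP/NIH animal welfare guidelines.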

[6] = tested on: Mus musculus; assay: Antineuropathic pain activity in mouse chronic constriction injury model of neuropathic pain assessed as reversal of reduction in paw withdrawal threshold of ipsilateral hind paw at 3 umol/kg, po dosed on day 7 after sciatic nerve ligation and measured at 1 hrs; assay type: functional; outline: as §1
[7] = molecular target: T4, Adenosine receptor A2a (Homo sapiens, UniProt P29274); assay: Displacement of [3H]2-[p(2-carboxyethyl)phenyl-ethylamino]-5'-N-ethylcarboxamido-adenosine from human adenosine A2A receptor stably expressed in HEK293 cell membrane at 10 uM by radioligand binding assay; assay type: cell membranes
[8] = tested on: Mus musculus; assay: Antineuropathic pain activity in mouse chronic constriction injury model of neuropathic pain assessed as reversal of reduction in paw withdrawal threshold of ipsilateral hind paw at 1 umol/kg, po dosed on day 7 after sciatic nerve ligation and measured at 1 and 3 hrs; assay type: functional; outline: as §1
[9] = molecular target: T4, Adenosine receptor A2a; assay: Displacement of [3H]2-[p(2-carboxyethyl)phenyl-ethylamino]-5'-N-ethylcarboxamido-adenosine from human adenosine A2A receptor stably expressed in HEK293 cell membrane by radioligand binding assay; assay type: cell membranes
[10] = molecular target: Histamine H2 receptor (Homo sapiens) (UniProt P25021); assay: Displacement of [3H]tiotidine from H2 histamine receptor (unknown origin) expressed in cells at 10 uM incubated for […] by scintillation counting method; assay type: cell-based
[11] = tested on: PC-12; assay: Displacement of [3H]DTG from rat sigma 2 receptor in PC12 cells incubated for 2 hrs by liquid scintillation counting method; assay type: cell-based; conditions: dose or concentration not given here
[12] = species: Homo sapiens; assay: Selectivity ratio for human A3 adenosine receptor to human A2A adenosine receptor
[13] = molecular target: Translocator protein (Rattus norvegicus) (UniProt P16257); assay: Displacement of [3H]flunitrazepam from rat brain benzodiazepine receptor TSPO incubated for […] by liquid scintillation counting method
Sequence of Translocator protein (Rattus norvegicus) (P16257 whole entry, looked up): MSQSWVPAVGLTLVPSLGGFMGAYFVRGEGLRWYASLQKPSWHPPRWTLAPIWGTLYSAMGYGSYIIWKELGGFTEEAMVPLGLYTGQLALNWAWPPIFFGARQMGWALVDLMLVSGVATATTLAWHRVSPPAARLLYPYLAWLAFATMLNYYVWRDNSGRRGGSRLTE

T4 sequence (P29274 whole entry): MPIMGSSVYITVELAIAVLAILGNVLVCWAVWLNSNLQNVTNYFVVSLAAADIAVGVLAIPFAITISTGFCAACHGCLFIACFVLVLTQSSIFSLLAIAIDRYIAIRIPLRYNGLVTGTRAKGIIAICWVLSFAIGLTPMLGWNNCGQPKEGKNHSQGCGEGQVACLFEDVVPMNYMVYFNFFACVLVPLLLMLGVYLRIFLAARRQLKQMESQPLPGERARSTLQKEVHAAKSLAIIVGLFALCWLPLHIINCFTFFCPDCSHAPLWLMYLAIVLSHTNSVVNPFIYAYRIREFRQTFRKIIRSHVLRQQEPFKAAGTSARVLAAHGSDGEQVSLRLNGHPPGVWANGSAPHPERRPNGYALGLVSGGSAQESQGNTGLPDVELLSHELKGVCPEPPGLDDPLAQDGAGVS
Sequence of Histamine H2 receptor (Homo sapiens) (P25021 whole entry): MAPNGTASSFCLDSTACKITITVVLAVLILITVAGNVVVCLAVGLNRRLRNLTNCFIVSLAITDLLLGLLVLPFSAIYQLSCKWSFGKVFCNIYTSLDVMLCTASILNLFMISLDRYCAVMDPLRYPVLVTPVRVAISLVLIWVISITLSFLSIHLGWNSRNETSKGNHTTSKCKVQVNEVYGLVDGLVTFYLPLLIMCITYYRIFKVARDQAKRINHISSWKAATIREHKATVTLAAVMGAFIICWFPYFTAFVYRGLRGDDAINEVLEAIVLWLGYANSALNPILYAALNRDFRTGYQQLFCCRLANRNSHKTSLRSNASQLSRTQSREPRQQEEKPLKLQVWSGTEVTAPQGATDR

Compound | inhibition [1] | Ki [4] | inhibition [7] | Activity [2] | Activity [5] | Emax at 3 µmol/kg [6] | also measured
CNC(=O)[C@@]12C[C@@H]1[C@@H](n1cnc3c(NC)nc(-n4cc(-c5ncccn5)nn4)nc31)[C@H](O)[C@@H]2O | 14% | 3.48 nM | 27% | Non-toxic | 36.2% | 92.7% | Ki [3]: 334 nM
CCNc1nc(-n2cc(-c3ccc(Cl)s3)nn2)nc2c1ncn2[C@H]1[C@H](O)[C@H](O)[C@]2(C(=O)NC)C[C@H]12 |  | 1.22 nM | 32% | Non-toxic | 17.9% | 84.9% | 
CNC(=O)[C@@]12C[C@@H]1[C@@H](n1cnc3c(NCc4cccc(Cl)c4)nc(-n4cc(-c5ccc(Cl)s5)nn4)nc31)[C@H](O)[C@@H]2O |  | 9.02 nM |  | Non-toxic | 91% | 94.7% | inhibition in vivo at 1 µmol/kg [8]: 70%
CNC(=O)[C@@]12C[C@@H]1[C@@H](n1cnc3c(NC)nc(-n4cc(-c5cnn(C)c5)nn4)nc31)[C@H](O)[C@@H]2O | 2% | 2.16 nM | 1% | Non-toxic | 19.1% | 82.5% | 
CNC(=O)[C@@]12C[C@@H]1[C@@H](n1cnc3c(NCCc4ccccc4)nc(-n4cc(-c5ccc(Cl)s5)nn4)nc31)[C@H](O)[C@@H]2O | 58% | 6.66 nM |  | Non-toxic | 82.9% | 94.1% | 
CNC(=O)[C@@]12C[C@@H]1[C@@H](n1cnc3c(NC)nc(-n4cc(-c5cc6ccccc6o5)nn4)nc31)[C@H](O)[C@@H]2O | 12% | 1.25 nM | 40% | Non-toxic | 22.3% | 74% | 
CNC(=O)[C@@]12C[C@@H]1[C@@H](n1cnc3c(NC)nc(-n4cc(-c5ccc(F)c(F)c5)nn4)nc31)[C@H](O)[C@@H]2O |  | 1.06 nM | 39% | Non-toxic | 27% | 75.2% | 
CNC(=O)[C@@]12C[C@@H]1[C@@H](n1cnc3c(NC)nc(-n4cc(-c5ccccn5)nn4)nc31)[C@H](O)[C@@H]2O | 29% | 1.84 nM | 26% | Non-toxic | 21.1% | 60.9% | 
CNC(=O)[C@@]12C[C@@H]1[C@@H](n1cnc3c(NCc4cccc(Cl)c4)nc(N=[N+]=[N-])nc31)[C@H](O)[C@@H]2O |  | 1.08 nM |  |  |  |  | Ki [9]: 2770 nM
CNC(=O)[C@@]12C[C@@H]1[C@@H](n1cnc3c(NC4CCC4)nc(-n4cc(-c5ccc(Cl)s5)nn4)nc31)[C@H](O)[C@@H]2O |  | 7.05 nM |  | Non-toxic | 85.2% | 90.7% | 
CNC(=O)[C@@]12C[C@@H]1[C@@H](n1cnc3c(NC)nc(-n4cc(-c5cnccn5)nn4)nc31)[C@H](O)[C@@H]2O | 25% | 2.21 nM | 8% | Non-toxic | 26.6% | 76.6% | 
CNC(=O)[C@@]12CC1[C@@H](n1cnc3c(NC)nc(C#Cc4ccccc4)nc31)[C@H](O)[C@@H]2O (single isomer, unassigned) |  |  |  |  |  |  | Selectivity ratio [12]: > 3000
CNC(=O)[C@@]12C[C@@H]1[C@@H](n1cnc3c(NC4CCC4)nc(I)nc31)[C@H](O)[C@@H]2O |  | 1.53 nM |  |  |  |  | Ki [9]: > 10000 nM
CCNc1nc(I)nc2c1ncn2[C@H]1[C@H](O)[C@H](O)[C@]2(C(=O)NC)C[C@H]12 |  | 1.22 nM | 11% |  |  |  | 
CNC(=O)[C@@]12C[C@@H]1[C@@H](n1cnc3c(NC)nc(-n4cc(-c5ccc(Cl)s5)nn4)nc31)[C@H](O)[C@@H]2O | 27% | 0.73 nM | 34% | Non-toxic | 8.4% | 66.8% | inhibition [13]: 54%; inhibition [11]: 62%

Now from value to compound, other results behind:

inhibition [1] | Ki [4] | inhibition [7] | Compound | Activity [2] | Activity [5] | Emax at 3 µmol/kg [6] | also measured
 | 0.85 nM | 46% | CNC(=O)[C@@]12C[C@@H]1[C@@H](n1cnc3c(NC4CCC4)nc(N=[N+]=[N-])nc31)[C@H](O)[C@@H]2O |  |  |  | 
68% | 0.91 nM | 42% | CNC(=O)[C@@]12C[C@@H]1[C@@H](n1cnc3c(NCCc4ccccc4)nc(I)nc31)[C@H](O)[C@@H]2O |  |  |  | 
 | 0.58 nM | 7% | CNC(=O)[C@@]12C[C@@H]1[C@@H](n1cnc3c(NC)nc(-n4cc(-c5ccc(Br)s5)nn4)nc31)[C@H](O)[C@@H]2O | Non-toxic | 13.5% | 69.1% | 
 | 0.69 nM | 11% | CCNc1nc(N=[N+]=[N-])nc2c1ncn2[C@H]1[C@H](O)[C@H](O)[C@]2(C(=O)NC)C[C@H]12 |  |  |  | 
 | 0.96 nM | 35% | CNC(=O)[C@@]12C[C@@H]1[C@@H](n1cnc3c(NC)nc(-n4cc(-c5ccccc5)nn4)nc31)[C@H](O)[C@@H]2O | Non-toxic | 27.5% | 77.4% | 
 | 0.96 nM | 51% | CNC(=O)[C@@]12C[C@@H]1[C@@H](n1cnc3c(NC)nc(-n4cc(-c5ccco5)nn4)nc31)[C@H](O)[C@@H]2O | Non-toxic | 21.1% | 65.3% | inhibition [10]: 50%; inhibition [11]: 50%
93% | 0.85 nM |  | CNC(=O)[C@@]12C[C@@H]1[C@@H](n1cnc3c(NCCc4ccccc4)nc(N=[N+]=[N-])nc31)[C@H](O)[C@@H]2O |  |  |  | Ki [9]: 1110 nM
 | 0.54 nM | 1% | CNC(=O)[C@@]12C[C@@H]1[C@@H](n1cnc3c(NC)nc(N=[N+]=[N-])nc31)[C@H](O)[C@@H]2O |  |  |  | 
 | 0.95 nM | 31% | CNC(=O)[C@@]12C[C@@H]1[C@@H](n1cnc3c(NC)nc(-n4cc(-c5ccccc5Cl)nn4)nc31)[C@H](O)[C@@H]2O | Non-toxic | 7.9% | 69.1% | 
